From ChEMBL document CHEMBL1142889, “Synthesis and anticancer activity of a novel class of flavonoids: 2,4-diarylchromane[4,3-d]-delta(1,9b)-1,2,3-thiadiazolines” (Eur J Med Chem, 2007)
≈ marks a conversion by molar mass, not a printed value.

Legend:
[1] = Antiproliferative activity against ECA109 cells after 72 hrs by MTT assay; assay type: functional, cell-based; settings: Homo sapiens, ECa-109, 72 h
Method in brief: (§1)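 Cells were exposed to compound for 72 h. MTT in RPMI-1640 was then added and incubated for a further 4 h at 37 °C. Three replicate wells were used per point. IC50 for cell-viability inhibition was calculated from three independent experiments.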

MCF7 = assay: Antiproliferative activity against MCF7 cells after 72 hrs by MTT assay; assay type: functional, cell-based; settings: Homo sapiens, MCF7, 72 h; method in brief: as §1
Bel-7402 = assay: Antiproliferative activity against Bel7402 cells after 72 hrs by MTT assay; assay type: functional, cell-based; settings: Homo sapiens, Bel-7402, 72 h; method in brief: as §1
PC-3 = assay: Antiproliferative activity against PC3 cells after 72 hrs by MTT assay; assay type: functional, cell-based; settings: Homo sapiens, PC-3, 72 h; method in brief: as §1
HL-60 [2] = assay: Antiproliferative activity against HL60 cells after 72 hrs by MTT assay; assay type: functional, cell-based; settings: Homo sapiens, HL-60, 72 h; method in brief: as §1
A549 = assay: Antiproliferative activity against A549 cells after 72 hrs by MTT assay; assay type: functional, cell-based; settings: Homo sapiens, A549, 72 h; method in brief: as §1
CCRF S-180 [3] = assay: Antitumor activity against S180 cells inoculated in ICR mouse assessed as inhibition at 80 mg/kg, ip after 8 days relative to control; assay type: functional; settings: CCRF S-180, ip, 192 h, route intraperitoneal
Method in brief: (§2)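 S180 sarcoma was first passaged in mice for 7 days, then 2.5 × 10⁶ viable cells/mouse were injected s.c. into the armpit of female ICR mice. Compound was given i.p. once daily for 7 consecutive days, starting 24 h after inoculation. Group sizes were 10, or 20 for the saline control. Cyclophosphamide 50.0 mg/kg was the positive control. On day 8 tumors were excised and weighed, and inhibition = (C − T)/C × 100 using mean tumor weights.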

HL-60 [4] = assay: Induction of apoptosis in HL60 cells assessed as DNA fragmentation at 2 ug/mL after 48 hrs by flow cytometry; assay type: functional, Homo sapiens
Method in brief: (§3)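 HL-60 cells in exponential growth were treated for 48 h. They were washed twice in PBS and fixed in 70% ethanol at −20 °C. Cells were then RNase-treated for 1 h at 37 °C and stained with propidium iodide for 30 min at 4 °C. DNA content of 2 × 10⁴ cells was read by flow cytometry, and the sub-G0/G1 fraction was taken as apoptotic.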

HL-60 [5] = assay: Induction of apoptosis in HL60 cells assessed as DNA fragmentation at 1.0 ug/mL after 48 hrs by flow cytometry; assay type: functional, Homo sapiens; method in brief: as §3
HL-60 [6] = assay: Induction of apoptosis in HL60 cells assessed as DNA fragmentation at 0.5 ug/mL after 48 hrs by flow cytometry; assay type: functional, Homo sapiens; method in brief: as §3
CCRF S-180 [7] = assay: Antitumor activity against S180 cells inoculated in ICR mouse assessed as tumor weight at 80 mg/kg, ip after 8 days; assay type: functional; settings: route intraperitoneal; method in brief: as §2
CCRF S-180 [8] = assay: Antitumor activity against S180 cells inoculated in ICR mouse assessed as inhibition at 50 mg/kg, ip after 8 days relative to control; set-up: scale not given: the % may be the effect or the level left; settings: route intraperitoneal

SMILES	IC50 [1]	IC50 (MCF7)	IC50 (Bel-7402)	IC50 (PC-3)	IC50 (HL-60 [2])	IC50 (A549)	inhibition in vivo at 80 mg/kg (CCRF S-180 [3])	Activity (HL-60 [4])	Activity (HL-60 [5])	Activity (HL-60 [6])	Activity (CCRF S-180 [7])	Activity (CCRF S-180 [8])
CCOC12SN(c3ccc(NC(C)=O)cc3Cl)N=C1c1ccccc1OC2(OCC)c1ccc(Cl)cc1 (racemic)	9.6 µg/mL (≈ 17.2 µM)	23.3 µg/mL (≈ 41.7 µM)	21.3 µg/mL (≈ 38.1 µM)	4.1 µg/mL (≈ 7.34 µM)	2.2 µg/mL (≈ 3.94 µM)	4.2 µg/mL (≈ 7.52 µM)	–	–	–	–	–	–
CCOC12SN(c3ccc([N+](=O)[O-])cc3Cl)N=C1c1cc(C)ccc1OC2(OCC)c1cc2c(cc1Cl)OCO2 (racemic)	> 50 µg/mL	> 25 µg/mL	> 50 µg/mL	> 50 µg/mL	> 25 µg/mL	> 50 µg/mL	–	–	–	–	–	–
CCOC12SN(c3ccc([N+](=O)[O-])cc3Cl)N=C1c1cc(C)ccc1OC2(OCC)c1ccc(OC)cc1 (racemic)	> 50 µg/mL	> 25 µg/mL	21.8 µg/mL (≈ 39.2 µM)	> 50 µg/mL	> 25 µg/mL	> 50 µg/mL	–	–	–	–	–	–
CCOC12SN(c3ccc(S(C)(=O)=O)cc3Cl)N=C1c1ccccc1OC2(OCC)c1ccc(Cl)cc1 (racemic)	5.9 µg/mL (≈ 10.2 µM)	4.1 µg/mL (≈ 7.07 µM)	10.3 µg/mL (≈ 17.8 µM)	3.1 µg/mL (≈ 5.35 µM)	2.8 µg/mL (≈ 4.83 µM)	4.9 µg/mL (≈ 8.46 µM)	48.2%	68.3%	25.3%	3.9%	0.63 g	–
CCOC12SN(c3ccc(S(C)(=O)=O)cc3Cl)N=C1c1ccccc1OC2(OCC)c1ccc(OC)cc1 (racemic)	5.9 µg/mL (≈ 10.3 µM)	> 25 µg/mL	23.5 µg/mL (≈ 40.9 µM)	3.5 µg/mL (≈ 6.09 µM)	1.8 µg/mL (≈ 3.13 µM)	3.3 µg/mL (≈ 5.74 µM)	–	–	–	–	–	–
CCOC12SN(c3ccc(S(C)(=O)=O)cc3Cl)N=C1c1cc(C)ccc1OC2(OCC)c1ccc(Cl)cc1 (racemic)	11.5 µg/mL (≈ 19.4 µM)	2.5 µg/mL (≈ 4.21 µM)	7.3 µg/mL (≈ 12.3 µM)	6 µg/mL (≈ 10.1 µM)	6 µg/mL (≈ 10.1 µM)	10.3 µg/mL (≈ 17.4 µM)	–	–	–	–	–	–
CCOC12SN(c3ccc([N+](=O)[O-])cc3Cl)N=C1c1c(OC)cc(OC)c(Cl)c1OC2(OCC)c1ccccc1Cl (racemic)	> 50 µg/mL	> 25 µg/mL	> 50 µg/mL	> 50 µg/mL	> 25 µg/mL	> 50 µg/mL	–	–	–	–	–	–
CCOC12SN(c3ccc([N+](=O)[O-])cc3Cl)N=C1c1c(OC)cc(OC)c(Cl)c1OC2(OCC)c1ccc(Cl)cc1 (racemic)	> 50 µg/mL	> 25 µg/mL	> 50 µg/mL	15.8 µg/mL (≈ 24.7 µM)	6.7 µg/mL (≈ 10.5 µM)	> 50 µg/mL	–	–	–	–	–	–
CCOC12SN(c3ccc([N+](=O)[O-])cc3Cl)N=C1c1cc(C)ccc1OC2(OCC)c1cc(OC)c(OC)cc1Cl (racemic)	> 50 µg/mL	> 25 µg/mL	> 50 µg/mL	> 50 µg/mL	> 25 µg/mL	> 50 µg/mL	–	–	–	–	–	–
CCOC12SN(c3ccc([N+](=O)[O-])cc3Cl)N=C1c1ccccc1OC2(OCC)c1ccc(OC)cc1 (racemic)	9.6 µg/mL (≈ 17.7 µM)	23.3 µg/mL (≈ 43 µM)	8.2 µg/mL (≈ 15.1 µM)	5.7 µg/mL (≈ 10.5 µM)	3.3 µg/mL (≈ 6.09 µM)	5.1 µg/mL (≈ 9.41 µM)	–	–	–	–	–	–
CCOC12SN(c3ccc([N+](=O)[O-])cc3Cl)N=C1c1ccccc1OC2(OCC)c1ccc(Cl)cc1 (racemic)	6.9 µg/mL (≈ 12.6 µM)	15 µg/mL (≈ 27.5 µM)	11.8 µg/mL (≈ 21.6 µM)	4.1 µg/mL (≈ 7.5 µM)	2.2 µg/mL (≈ 4.03 µM)	3.8 µg/mL (≈ 6.95 µM)	–	–	–	–	–	–
CCOC12SN(c3ccc([N+](=O)[O-])cc3Cl)N=C1c1cc(C)ccc1OC2(OCC)c1ccc(Cl)cc1 (racemic)	14.8 µg/mL (≈ 26.4 µM)	> 25 µg/mL	18.6 µg/mL (≈ 33.2 µM)	> 50 µg/mL	> 25 µg/mL	7.8 µg/mL (≈ 13.9 µM)	–	–	–	–	–	–
CCOC12SN(c3ccc([N+](=O)[O-])cc3Cl)N=C1c1c(OC)cc(OC)c(Cl)c1OC2(OCC)c1ccc(C)cc1 (racemic)	7.3 µg/mL (≈ 11.8 µM)	> 25 µg/mL	> 50 µg/mL	7.3 µg/mL (≈ 11.8 µM)	16.8 µg/mL (≈ 27.1 µM)	> 50 µg/mL	–	–	–	–	–	–
CCOC12SN(c3ccc([N+](=O)[O-])cc3Cl)N=C1c1c(OC)cc(OC)c(Cl)c1OC2(OCC)c1ccc(OC)cc1 (racemic)	> 50 µg/mL	> 25 µg/mL	> 50 µg/mL	19.2 µg/mL (≈ 30.2 µM)	23.2 µg/mL (≈ 36.4 µM)	17.7 µg/mL (≈ 27.8 µM)	–	–	–	–	–	–
COc1cc(OC)c2c(c1Cl)OC(OC)(c1ccc(Cl)cc1)C1(OC)SN(c3ccc([N+](=O)[O-])cc3Cl)N=C21 (racemic)	5.7 µg/mL (≈ 9.3 µM)	5.5 µg/mL (≈ 8.97 µM)	> 50 µg/mL	2.9 µg/mL (≈ 4.73 µM)	3.2 µg/mL (≈ 5.22 µM)	5.4 µg/mL (≈ 8.81 µM)	–	–	–	–	–	–
CCOC12SN(c3ccc(S(C)(=O)=O)cc3Cl)N=C1c1c(OC)cc(OC)c(Cl)c1OC2(OCC)c1ccc(Cl)cc1 (racemic)	20.1 µg/mL (≈ 29.8 µM)	12.6 µg/mL (≈ 18.7 µM)	24.8 µg/mL (≈ 36.8 µM)	> 50 µg/mL	5.6 µg/mL (≈ 8.31 µM)	14.5 µg/mL (≈ 21.5 µM)	–	–	–	–	–	–
CCOC12SN(c3ccc(S(C)(=O)=O)cc3Cl)N=C1c1cc(C)ccc1OC2(OCC)c1ccc(OC)cc1 (racemic)	1.5 µg/mL (≈ 2.55 µM)	> 25 µg/mL	40.4 µg/mL (≈ 68.6 µM)	0.6 µg/mL (≈ 1.02 µM)	0.6 µg/mL (≈ 1.02 µM)	1.1 µg/mL (≈ 1.87 µM)	–	–	–	–	–	–
CCOC12SN(c3ccc(NC(C)=O)cc3Cl)N=C1c1cc(C)ccc1OC2(OCC)c1ccc(Cl)cc1 (racemic)	4.1 µg/mL (≈ 7.16 µM)	19.8 µg/mL (≈ 34.6 µM)	10.5 µg/mL (≈ 18.3 µM)	2.4 µg/mL (≈ 4.19 µM)	1.3 µg/mL (≈ 2.27 µM)	2.5 µg/mL (≈ 4.37 µM)	–	–	–	–	–	–
O=P1(N(CCCl)CCCl)NCCCO1 (stereo not given) [CYCLOPHOSPHAMIDE ANHYDROUS]	–	–	–	–	–	–	–	–	–	–	–	45.4%
O=C1CC(c2ccccc2)Oc2ccccc21 (stereo not given) [FLAVANONE]	27.7 µg/mL (≈ 124 µM)	> 25 µg/mL	> 50 µg/mL	16.6 µg/mL (≈ 74 µM)	3.4 µg/mL (≈ 15.2 µM)	14.2 µg/mL (≈ 63.3 µM)	–	–	–	–	–	–
